Article PMC4085604 (Scientific Reports, 2014)

Tests used:
[1] = tested on: BHQ-10-labeled anti-His-tag mAb “8-4-4”; assay: Homogeneous His6 detection assay; format: binding, mouse; conditions: for detectability within total assay time, in words: total assay time of less than two minutes; for phosphorescence response, in words: increasing protein concentration, TRF after 90 s shaking
Summary of the method: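 His6-tagged proteins (C- or N-terminal tag, or chemically His6-labeled BSA) in PBS pH 7.4 with 2 mg/mL BSA, or in E. coli lysate. Premixed with EuLH-HHRHH-NH2 donor peptide solution (40 nmol/L), then BHQ-10-labeled antibody solution (80 nmol/L) added. After 90 s shaking, read TRF at ex 370/em 616 nm. Triplicates. LOD is the lowest concentration whose mean exceeds blank plus 3 SD.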

anti-His-tag mAb “8-4-4” = format: binding, mouse; conditions: inferred from FRET efficiency curve

Molecule	detectability within total assay time, in words [1]	phosphorescence response, in words ([1]; n = 3)	affinity to the anti-His-tag antibody, in words (anti-His-tag mAb “8-4-4”)	further results
NPP3-His6: recombinant protein with C-terminal His-tag	could be detected highly significantly and semi-quantitatively			
Bovine serum albumin [BSA, reference compound]		no response		
HHEHH-NH2			full loss of affinity to the anti-His-tag antibody	
HHHHH-NH2			did not influence the FRET efficiency curve substantially, and therefore also not the affinity	
HHHHHH-NH2			strong and specific interaction between the peptide and the antibody	
His6-trigger factor: trigger factor (N-terminal His-tag) (protein, UniProt P0A850 1-432, looked up, N-terminal His6 tag) Trigger factor: MQVSVETTQGLGRRVTITIAADSIETAVKSELVNVAKKVRIDGFRKGKVPMNIVAQRYGASVRQDVLGDLMSRNFIDAIIKEKINPAGAPTYVPGEYKLGEDFTYSVEFEVYPEVELQGLEAIEVEKPIVEVTDADVDGMLDTLRKQQATWKEKDGAVEAEDRVTIDFTGSVDGEEFEGGKASDFVLAMGQGRMIPGFEDGIKGHKAGEEFTIDVTFPEEYHAENLKGKAAKFAINLKKVEERELPELTAEFIKRFGVEDGSVEGLRAEVRKNMERELKSAIRNRVKSQAIEGLVKANDIDVPAALIDSEIDVLRRQAAQRFGGNEKQALELPRELFEEQAKRRVVVGLLLGEVIRTNELKADEERVKGLIEEMASAYEDPKEVIEFYSKNKELMDNMRNVALEEQAVEAVLAKAKVTEKETTFNELMNQQA	could be detected highly significantly and semi-quantitatively	increasing phosphorescence intensities with increasing protein concentration		detection limit ([1]; mass concentration, sample 50 μL + donor peptide EuLH-HHRHH-NH2 (10 μL, 40 nmol/L) + BHQ-10-mAb (40 μL, 80 nmol/L), PBS pH 7.4 with 2 mg/mL BSA, 90 s, n = 3, background plus 3x SD): 39 mg/L
